Compound activity deposited in PubChem BioAssay by Broad Institute.
This is a sample that favours compounds with a hit; in the whole collection about 2.6% have one here.
DENV2 CPE rescue – DENV2-induced cell death inhibition. DENV2-infected cells, cytopathic effect rescue, plate reader. CPE inhibition, % at 9.99 µM. 350,000 tested, 1.7% active. AID 651640; in the data active means CPE inhibition above about 20%, passing the limit was not always enough; inconclusive means no clear call, values can overlap the other calls; tested in BHK-21 cells;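 further: 0% = median of neutral control wells and 100% = median of positive control wells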
CFTR F508del cor – CFTR F508del correction in bronchial cells. activity (quench increase), % at 7.58 µM. CFBE cells, YFP halide quenching; stimulated with forskolin plus potentiator P3; % fluorescence drop versus neutral controls. 350,000 tested, 0.36% active;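 active means mean added fluorescence quench of at least 8% versus neutral control, with both replicates also reaching 8%; inconclusive means only one of the mean or replicate conditions met; inactive means mean below 8% and not both replicates reaching 8%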;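 further: cells transiently co-express mutant CFTR-F508del with the halide-sensitive YFP; corrector assay measuring rescue of mutant channel to the surface after 24 h compound exposure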
miR122 inh – inhibitors of miR-122 in Huh7 cells. Huh7 miR-122 Renilla luciferase sensor, 48 h; neutral wells = 0, positive control = 100. activation (reporter increase), % at 12.5 µM. 340,000 tested, 0.3% active. AID 602342;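 active means mean replicate activation score at least 90 and every replicate individually at or above 90; inconclusive means only one of the two criteria met; inactive means neither criterion met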;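 further: higher luciferase means less miR-122 activity so hits act as miR-122 inhibitors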
E-sel inducer – induces E-selectin expression in human endothelial cells; HUVEC E-selectin immunofluorescence imaging; normalized: neutral wells 0, TNF-alpha wells 100; AID 686992; activation, % at 7.58 µM; P16581; 260,000 tested, 0.37% active;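 active means mean E-selectin-positive cell signal at least 10% of the positive control, reached in at least 60% of replicates, without over 20% cell loss; inconclusive means no rule given, readout overlaps actives, possibly toxicity-flagged; inactive means the rest, including those meeting only one limit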
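Assay system: HUVEC, human umbilical vein endothelial cells / Amount: 3,000 HUVEC/well / Controls: TNF-alpha positive control, DMSO neutral control / Compound dosing: single concentration / Medium: EGM-2 over gelatin coat / Evaluation: percent E-selectin-positive cells / Signal: immunofluorescence imaging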
INS-1E GSIS act – primary screen for activators of insulin secretion dependent on glucose, INS-1E cells, GLuc reporter luminescence; 370,000 tested, 0.61% active; activation, % at 16.6 µM; INS-1E GLuc reporter insulin secretion, 2-3 h;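 active means lowest replicate activation of at least 40%, so every replicate reaches that level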;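 further: 0% = median of neutral control wells and 100% = median of IBMX positive control wells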
ERAP1 inh – inhibitors of human ERAP1 aminopeptidase | recombinant ERAP1, Leu-AMC fluorescence, 60 min | inhibition, % at 10.7 µM | AID 652197 | 340,000 tested, 0.15% active;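 active means mean replicate inhibition of at least 30%, or all replicates individually reaching that 30% level; inactive means mean below 30% and not every replicate reaching it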;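 further: 0% = neutral control wells and 100% = L-leucinethiol positive control wells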
Target sequence (Q9NZ08 whole entry, looked up): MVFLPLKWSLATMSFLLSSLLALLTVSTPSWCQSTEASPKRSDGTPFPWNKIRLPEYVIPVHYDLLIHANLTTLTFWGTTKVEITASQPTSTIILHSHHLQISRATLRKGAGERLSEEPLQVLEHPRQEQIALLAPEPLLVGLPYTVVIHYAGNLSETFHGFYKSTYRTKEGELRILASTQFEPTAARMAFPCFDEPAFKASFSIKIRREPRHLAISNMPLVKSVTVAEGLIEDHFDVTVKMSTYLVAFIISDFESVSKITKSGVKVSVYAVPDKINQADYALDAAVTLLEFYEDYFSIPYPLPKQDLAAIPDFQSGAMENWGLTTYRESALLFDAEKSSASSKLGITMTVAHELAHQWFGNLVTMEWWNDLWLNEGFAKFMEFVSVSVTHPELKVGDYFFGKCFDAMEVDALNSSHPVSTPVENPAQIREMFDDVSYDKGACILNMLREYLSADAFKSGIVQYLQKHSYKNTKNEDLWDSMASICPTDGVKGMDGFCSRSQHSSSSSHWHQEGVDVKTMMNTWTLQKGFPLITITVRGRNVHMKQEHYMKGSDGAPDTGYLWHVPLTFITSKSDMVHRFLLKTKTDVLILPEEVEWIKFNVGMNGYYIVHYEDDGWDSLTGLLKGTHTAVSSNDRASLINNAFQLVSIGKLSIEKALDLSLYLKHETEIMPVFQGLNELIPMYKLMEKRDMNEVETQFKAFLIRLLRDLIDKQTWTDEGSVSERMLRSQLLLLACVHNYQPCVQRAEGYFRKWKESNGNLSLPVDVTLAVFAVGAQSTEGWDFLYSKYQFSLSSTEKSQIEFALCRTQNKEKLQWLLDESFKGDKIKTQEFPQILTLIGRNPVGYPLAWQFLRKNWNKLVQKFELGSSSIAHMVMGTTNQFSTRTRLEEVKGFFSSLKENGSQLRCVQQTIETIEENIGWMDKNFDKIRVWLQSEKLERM
* = called active by the depositor; ? = inconclusive; . = no result shown; ! = not confirmed by another sample; [ ] = remark or other dose.

SMILES	DENV2 CPE rescue	CFTR F508del cor	miR122 inh	E-sel inducer	INS-1E GSIS act	ERAP1 inh
COc1cccc(S(=O)(=O)Nc2ccc3c(c2)C(=O)N(C)C[C@@H](OC)[C@H](C)CN[C@H](C)CO3)c1	-1	-3	-17[16.7 µM]	0	7	0
COc1ccccc1C#Cc1ccc([C@H]2[C@@H](C#N)N(C(=O)C3CCC3)[C@H]2CO)cc1	13	-1	.	0	-31	2
CC1(C#N)c2ccccc2C(Br)=CN1C(=O)c1ccccc1 (stereo not drawn)	31*	-4	.	0	2	.
C[C@@H]1CN([C@@H](C)CO)C(=O)c2cc(NS(=O)(=O)c3cn(C)cn3)ccc2O[C@@H](C)CCCCO[C@@H]1CN(C)S(=O)(=O)c1ccc(Cl)cc1	-11	-2	6[16.7 µM]	0	-1	-3
C[C@H]1CN([C@@H](C)CO)C(=O)c2cccc(NS(=O)(=O)c3ccccc3)c2O[C@H]1CN(C)Cc1ccc(C(F)(F)F)cc1	78*	-1	40[16.7 µM]	1	-33	0
C[C@@H]1CCCCO[C@@H](CN(C)Cc2ccccc2)[C@H](C)CN([C@@H](C)CO)C(=O)c2cc(NC(=O)Cc3ccccc3)ccc2O1	18	1	-5[16.7 µM]	.	-19	2
CN(C)CC#Cc1ccc([C@H]2[C@@H](CO)N3CCCCN(C(=O)c4ccc5c(c4)OCO5)C[C@H]23)cc1	22*	1	2[16.7 µM]	0	10	-2
O=S(=O)(Nc1ccc2c3c(cccc13)CC2)c1ccccc1	-5	2	2	1	.	-2
C[C@@H]1CCCCO[C@H](CN(C)Cc2ccncc2)[C@@H](C)CN([C@@H](C)CO)C(=O)c2cc(NC(=O)Nc3ccc4c(c3)OCO4)ccc2O1	28*	-2	8[16.7 µM]	0	-21	1
CCCNC(=O)N1CC2(CCN(C(=O)C3CCCCC3)CC2)c2c([nH]c3cc(OC)ccc23)[C@H]1CO	-4	-2	.	0	-23	.
CC(C)CC#Cc1ccc2c(c1)O[C@@H](CN(C)Cc1ccccn1)[C@@H](C)CN([C@H](C)CO)S2(=O)=O	-3	.	-7[16.7 µM]	0	-27	-3
CO[C@@H]1CN(C)C(=O)c2ccc(NC(=O)C3CCOCC3)cc2OC[C@H](C)N(CC2CC2)C[C@@H]1C	8	2	.	0	-1	3
CN1C(=O)C2C3c4ccccc4C(c4ccccc43)[C@@H]2C1=O (stereo partly drawn)	7	0	.	0	71*	-1
COc1ccc(NC(=O)N(C)C[C@@H]2Oc3ccc(NC(=O)Nc4ccccc4)cc3CC(=O)N([C@@H](C)CO)C[C@@H]2C)cc1	25*	0	-9[16.7 µM]	0	-10	0
Cn1c(CNS(=O)(=O)c2ccc(Cl)cc2)cc(=O)n(C)c1=O	10	-1	2	97*	-1	-2
Cc1ccc(CNS(=O)(=O)CCNC(=O)c2ccc3c(c2)OCO3)cc1	4	1	3	-2	-1	-7
Cc1[nH]c(=S)[nH]c(=O)c1Cc1c(O)ccc2ccccc12	3	0	134*	1	-15	1
O=C(Nc1cccc(Cl)c1)N1[C@@H]2CNC[C@H]1C2c1ccc(-c2ccccc2)cc1 (stereo partly drawn)	67*!	-2	.	0	-5	1
COCCNC(=O)c1cc(-c2ccccc2C)n(CC2CC(c3cccc([N+](=O)[O-])c3)=NO2)n1 (stereo not drawn)	1	4	2	0	-28	4
O=C1Cc2cc(S(=O)(=O)N3CCNCC3)ccc2N1	34*	1	.	-1	22	4
CC(C)C#Cc1cnc2c(c1)C(=O)N([C@H](C)CO)C[C@@H](C)[C@@H](CN(C)C(=O)Nc1ccc(F)cc1)O2	-10	-1	-5[16.7 µM]	0	-10	6
CCOc1ccc(CCNC(=O)C2CC(=O)N(CCc3ccccc3)C2)cc1OCC (stereo not drawn)	-1	0	4	2	-3	-6
N#C[C@H]1[C@H](c2ccc(C#Cc3ccccc3F)cc2)[C@H](CO)N1C(=O)C1CC1	30*	-3	.	-1	-6	-3
C[C@@H]1CCCCO[C@H](CN(C)Cc2ccc(Cl)c(Cl)c2)[C@@H](C)CN([C@H](C)CO)C(=O)c2cc(NS(=O)(=O)c3ccccc3)ccc2O1	32*	4	-4[16.7 µM]	0	-7	-3
Cc1ccc(N2C(=O)[C@@H]3C(c4cccnc4)=NO[C@@H]3C2=O)c(C)c1	-3	-1	.	31*	0	.
SMILES	DENV2 CPE rescue	CFTR F508del cor	miR122 inh	E-sel inducer	INS-1E GSIS act	ERAP1 inh
CCn1c(SCC(=O)N(C)Cc2ccc(OC)c(F)c2)nc2cc(S(N)(=O)=O)ccc21	2	3	-2	42*	4	0
O=C(NCC1CCCCC1)[C@@H]1[C@@H](CO)[C@@H]2Cn3c(cccc3=O)[C@H]1N2CCc1ccccc1	110*	.	.	0	-7	1
CC=Cc1ccc2n(c1=O)C[C@H]1[C@H](CO)[C@@H](C(=O)NCC3CC3)[C@@H]2N1Cc1ccccc1OC (mixture of isomers)	3	.	.	0	6	-1
COC(=O)[C@@]12CCCN1[C@H](c1ccc(-c3ccccc3)cc1)[C@@H]1C(=O)N(C)C(=O)[C@@H]12	66*	-5	.	0	0	-1
C[C@@H]1CN([C@H](C)CO)C(=O)c2cc(NC(=O)Nc3ccc4c(c3)OCO4)ccc2O[C@@H](C)CCCCO[C@H]1CN(C)S(=O)(=O)c1ccc(Cl)cc1	38*	0	-9[16.7 µM]	2	14	-3
Cc1ccsc1/C=N/n1c(-c2ccncc2)n[nH]c1=S	.	.	0	.	48*	.
CCOC(=O)CC1C(=O)NCCN1Cc1cccs1 (stereo not drawn)	-16	-1	5	0	-3	-5
Cc1nc2ccc(NS(=O)(=O)c3c(C)c(C)cc(C)c3C)cc2s1	.	.	125*	.	.	.
O=C(C[C@H]1C[C@@H]2c3cc(NC(=O)Cc4ccncc4)ccc3O[C@@H]2[C@@H](CO)O1)NCCN1CCCCC1	-4	1	0[16.7 µM]	0	13	1
COc1cc2nc(N3CCN(C(=O)C4COc5ccccc5O4)CC3)nc(N)c2cc1OC (stereo not drawn)	-1	0	-1	61*	.	-5
C[C@H](CO)N1C[C@H](C)[C@@H](CN(C)Cc2ccc(C(=O)O)cc2)OCCCC[C@H](C)Oc2ccc(NC(=O)Nc3ccc(C(F)(F)F)cc3)cc2C1=O	-6	3	-6[16.7 µM]	0	-2	0
CCC(=O)NCCc1nc2ccccc2n1CC(=O)c1ccccc1	76*	3	0	0	.	-1
CCc1ccc(S(=O)(=O)Nc2ccc(Cl)cn2)cc1	3	1	178*	0	17	0
O=C(Nc1nonc1NC(=O)c1cccs1)c1cccs1	4	-2	.	-1	133*	-1
